According to ChEMBL document CHEMBL1124641, “Synthesis and antiinflammatory and analgesic activity of 5-aroyl-6-(methylthio)-1,2-dihydro-3H-pyrrolo[1,2-a]pyrrole-1-ca rboxyl ic acids and 1-methyl-4-(methylthio)-5-aroylpyrrole-2-acetic acids” (J Med Chem, 1989):

Legend:
Mus musculus = assay: Analgesic activity was assessed from the ability to inhibit phenylquinone-induced writhing in mouse […]; type: functional
Outline: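 Mouse phenylquinone-induced writhing screen. Potency is expressed relative to aspirin (aspirin = 1), with 95% confidence limits where given.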

Rattus norvegicus [1] = assay: Antiinflammatory activity assessed by inhibition of carrageenan-induced edema in rats […]; type: functional
[2] = Therapeutic ratio of MED GI erosion to that of ED30 of rat paw; type: ADME
Outline: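 Ratio derived as the gastrointestinal erosion minimum effective dose divided by the ED30 from the carrageenan rat paw assay. The erosion dose (mg/kg per day) comes from a 7-day chronic dosing assay in rats.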

Rattus norvegicus [3] = organism: Rattus norvegicus; assay: Chronic gastrointestinal erosive activity in rats; type: functional; settings: read-out: MED
Outline: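 Chronic 7-day gastrointestinal erosion assay in rats with daily dosing. The read-out is the minimum effective dose for erosion (mg/kg per day), with 15 rats where stated.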

Structure (SMILES)	ED50 (Mus musculus)	ED30 (Rattus norvegicus [1])	selectivity ratio [2]	minimal effective dose (Rattus norvegicus [3])
CSc1ccc(C(=O)c2c(SC)cc3n2CCC3C(=O)O)cc1 (stereo unspecified)	50 mg/kg	10 mg/kg	–	–
O=C(c1ccccc1)c1ccc2n1CCC2C(=O)O (stereo unspecified) [KETOROLAC]	–	–	18	5 mg/kg
CCc1ccc(C(=O)c2c(SC)cc3n2CCC3C(=O)O)cc1 (stereo unspecified)	70 mg/kg	16 mg/kg	–	–
CSc1cc2n(c1C(=O)c1ccc(C3CCCCC3)cc1)CCC2C(=O)O (stereo unspecified)	< 3 mg/kg	< 1 mg/kg	–	–
CCOc1ccc(C(=O)c2c(SC)cc3n2CCC3C(=O)O)cc1 (stereo unspecified)	< 13 mg/kg	4 mg/kg	–	–
CSc1cc(CC(=O)O)n(C)c1C(=O)c1ccc(F)cc1	37 mg/kg	0.5 mg/kg	–	–
CCCc1ccc(C(=O)c2c(SC)cc(CC(=O)O)n2C)cc1	5 mg/kg	0.2 mg/kg	–	–
CSc1cc(CC(=O)O)n(C)c1C(=O)c1ccccc1	> 11 mg/kg	1 mg/kg	–	–
Cc1cc(CC(=O)O)n(C)c1C(=O)c1ccc(Cl)cc1 [ZOMEPIRAC]	–	–	17	10 mg/kg
CCCCC1C(=O)N(c2ccccc2)N(c2ccccc2)C1=O [PHENYLBUTAZONE]	–	15 mg/kg	–	–
CCOc1ccc(C(=O)c2c(SC)cc(CC(=O)O)n2C)cc1	6 mg/kg	3.6 mg/kg	–	–
CSc1cc2n(c1C(=O)c1ccc(F)cc1)CCC2C(=O)O (stereo unspecified)	60 mg/kg	< 10 mg/kg	–	–
CSc1cc2n(c1C(=O)c1ccc(C(F)(F)F)cc1)CCC2C(=O)O (stereo unspecified)	50 mg/kg	15 mg/kg	–	–
CSc1cc2n(c1C(=O)c1ccc(C)cc1)CCC2C(=O)O (stereo unspecified)	–	–	4	19 mg/kg
CCCc1ccc(C(=O)c2c(SC)cc3n2CCC3C(=O)O)cc1 (stereo unspecified)	7 mg/kg	2.5 mg/kg	–	–
CC(=O)Oc1ccccc1C(=O)O [ASPIRIN]	70 mg/kg	–	–	–
CSc1cc2n(c1C(=O)c1ccc(C3CC3)cc1)CCC2C(=O)O (stereo unspecified)	25 mg/kg	13 mg/kg	–	–
CSc1cc(CC(=O)O)n(C)c1C(=O)c1ccc(C2CC2)cc1	30 mg/kg	10 mg/kg	–	–
CS(=O)(=O)c1cc2n(c1C(=O)c1ccc(Br)cc1)CCC2C(=O)O (stereo unspecified)	–	< 1 mg/kg	–	–
CSc1cc2n(c1C(=O)c1ccc(OC(C)C)cc1)CCC2C(=O)O (stereo unspecified)	1 mg/kg	< 1 mg/kg	–	–
CSc1cc2n(c1C(=O)c1ccc(Cl)cc1)CCC2C(=O)O (stereo unspecified)	–	–	3.5	1.5 mg/kg
CSc1cc(CC(=O)O)n(C)c1C(=O)c1ccc(Cl)cc1	56 mg/kg	1.5 mg/kg	–	–
COc1ccc2cc([C@H](C)C(=O)O)ccc2c1 [NAPROXEN]	–	–	22	30 mg/kg/day
CSc1cc2n(c1C(=O)c1ccc(Br)cc1)CCC2C(=O)O (stereo unspecified)	< 9 mg/kg	26 mg/kg	–	–
C=Cc1ccc(C(=O)c2c(SC)cc3n2CCC3C(=O)O)cc1 (stereo unspecified)	38 mg/kg	16 mg/kg	–	–
COc1ccc(C(=O)c2c(SC)cc3n2CCC3C(=O)O)cc1 (stereo unspecified)	50 mg/kg	< 10 mg/kg	–	–
CSc1cc(CC(=O)O)n(C)c1C(=O)c1ccc(C)cc1	–	–	> 4.5	> 45 mg/kg
